Measurements from ChEMBL document CHEMBL1687701, “Discovery of N-Aryl Piperazines as Selective mGlu(5) Potentiators with Efficacy in a Rodent Model Predictive of Anti-Psychotic Activity” (ACS Med Chem Lett, 2010).
One block for each compound: values may come before it. Activity calls are given as the source filed them. The rule behind the calls is not given here.

Legend:
[1] = target: T1, Metabotropic glutamate receptor 5 (Rattus norvegicus, UniProt P31424); test: Positive allosteric modulation at rat mGluR5 receptor expressed in HEK293 cells assessed as glutamate-induced calcium fluorescence by Fluo-4/AM dye-based fluorescence assay; format: functional, cell-based
T1 sequence (P31424 whole entry): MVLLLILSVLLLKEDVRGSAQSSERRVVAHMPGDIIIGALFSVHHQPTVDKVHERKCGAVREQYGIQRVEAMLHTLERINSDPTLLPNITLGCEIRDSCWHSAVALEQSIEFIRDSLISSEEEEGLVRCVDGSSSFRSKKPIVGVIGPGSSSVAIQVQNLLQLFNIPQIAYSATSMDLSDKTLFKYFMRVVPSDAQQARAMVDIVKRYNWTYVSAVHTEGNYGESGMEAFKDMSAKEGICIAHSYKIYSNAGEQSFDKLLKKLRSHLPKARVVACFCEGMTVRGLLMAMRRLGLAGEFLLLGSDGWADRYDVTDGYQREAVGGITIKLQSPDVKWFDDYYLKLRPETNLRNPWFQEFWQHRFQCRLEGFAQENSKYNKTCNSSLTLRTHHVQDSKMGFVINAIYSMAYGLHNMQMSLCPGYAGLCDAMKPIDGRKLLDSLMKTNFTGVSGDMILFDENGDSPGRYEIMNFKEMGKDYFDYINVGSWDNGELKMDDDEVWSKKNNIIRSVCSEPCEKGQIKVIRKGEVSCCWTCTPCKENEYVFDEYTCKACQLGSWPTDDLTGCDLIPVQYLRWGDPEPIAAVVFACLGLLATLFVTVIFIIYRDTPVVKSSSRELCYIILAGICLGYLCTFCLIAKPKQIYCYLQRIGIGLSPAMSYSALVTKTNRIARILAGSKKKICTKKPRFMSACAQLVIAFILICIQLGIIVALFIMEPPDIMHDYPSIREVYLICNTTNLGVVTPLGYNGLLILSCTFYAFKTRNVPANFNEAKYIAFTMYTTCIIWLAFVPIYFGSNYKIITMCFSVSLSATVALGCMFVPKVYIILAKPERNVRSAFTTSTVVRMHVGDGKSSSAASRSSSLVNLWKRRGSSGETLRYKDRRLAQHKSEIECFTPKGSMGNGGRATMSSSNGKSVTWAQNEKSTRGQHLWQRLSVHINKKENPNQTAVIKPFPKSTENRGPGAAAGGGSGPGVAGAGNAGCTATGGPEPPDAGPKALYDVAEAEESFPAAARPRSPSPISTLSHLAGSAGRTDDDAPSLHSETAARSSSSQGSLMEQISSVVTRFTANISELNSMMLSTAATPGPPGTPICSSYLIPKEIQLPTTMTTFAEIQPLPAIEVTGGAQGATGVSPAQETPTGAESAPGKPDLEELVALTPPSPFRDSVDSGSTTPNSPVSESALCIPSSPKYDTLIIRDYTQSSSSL

[2] = target: Metabotropic glutamate receptor 5 (Rattus norvegicus) (UniProt P31424); test: Positive allosteric modulation at rat mGluR5 receptor expressed in HEK293 cells assessed as glutamate-induced calcium fluorescence at 30 uM by Fluo-4/AM dye-based fluorescence assay in relative to glutamate; format: functional, cell-based
Chain of Metabotropic glutamate receptor 5 (Rattus norvegicus) (P31424 21-1203 limits assumed): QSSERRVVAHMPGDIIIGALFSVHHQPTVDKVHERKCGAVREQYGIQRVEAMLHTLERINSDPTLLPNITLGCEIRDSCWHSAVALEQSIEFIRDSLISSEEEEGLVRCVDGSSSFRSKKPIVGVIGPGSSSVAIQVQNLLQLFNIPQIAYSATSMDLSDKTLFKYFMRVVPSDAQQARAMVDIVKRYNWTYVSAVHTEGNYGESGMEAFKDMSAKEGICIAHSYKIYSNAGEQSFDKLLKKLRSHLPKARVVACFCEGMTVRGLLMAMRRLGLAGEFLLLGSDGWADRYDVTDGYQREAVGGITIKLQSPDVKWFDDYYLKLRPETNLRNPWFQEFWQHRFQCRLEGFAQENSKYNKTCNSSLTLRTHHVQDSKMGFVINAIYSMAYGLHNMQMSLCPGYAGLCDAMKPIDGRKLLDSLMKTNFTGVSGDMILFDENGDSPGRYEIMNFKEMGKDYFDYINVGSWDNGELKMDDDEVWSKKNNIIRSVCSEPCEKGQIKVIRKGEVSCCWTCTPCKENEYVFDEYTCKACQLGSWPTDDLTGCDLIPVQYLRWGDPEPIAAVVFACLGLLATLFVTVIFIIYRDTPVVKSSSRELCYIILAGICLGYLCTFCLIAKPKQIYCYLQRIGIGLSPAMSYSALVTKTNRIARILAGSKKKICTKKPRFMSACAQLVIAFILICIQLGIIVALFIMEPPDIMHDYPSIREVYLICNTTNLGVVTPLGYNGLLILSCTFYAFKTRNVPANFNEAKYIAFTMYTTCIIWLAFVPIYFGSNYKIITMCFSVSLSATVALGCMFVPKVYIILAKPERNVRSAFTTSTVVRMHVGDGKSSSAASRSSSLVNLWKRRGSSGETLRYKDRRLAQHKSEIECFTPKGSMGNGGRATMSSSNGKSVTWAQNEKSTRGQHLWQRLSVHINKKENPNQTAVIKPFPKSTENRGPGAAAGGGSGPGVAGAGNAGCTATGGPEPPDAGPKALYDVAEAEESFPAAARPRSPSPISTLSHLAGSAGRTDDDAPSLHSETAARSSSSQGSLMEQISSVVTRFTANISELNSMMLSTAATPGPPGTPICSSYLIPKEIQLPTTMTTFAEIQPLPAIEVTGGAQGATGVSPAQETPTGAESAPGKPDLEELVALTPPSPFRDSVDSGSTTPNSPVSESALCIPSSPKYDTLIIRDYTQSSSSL

[3] = target: Metabotropic glutamate receptor 5 (Rattus norvegicus) (UniProt P31424); test: Potentiation of rat mGluR5 expressed in HEK293 cells assessed as glutamate-induced calcium fluorescence at 10 uM by Fluo-4/AM dye-based fluorescence assay; format: functional, cell-based
[4] = target: Metabotropic glutamate receptor 5 (Rattus norvegicus) (UniProt P31424); test: Positive allosteric modulation at mGluR5 in […] cells at 30 uM by Fluo-4/AM dye-based fluorescence assay; format: cell-based
[5] = target: Metabotropic glutamate receptor 5 (Rattus norvegicus) (UniProt P31424); test: Displacement of [3H]3-methoxy-PEPy from rat mGluR5 receptor allosteric binding site at 30 uM
Outline: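 Radioligand binding uses [3H]3-methoxy-PEPy at the mGluR5 allosteric site. Displacement is read at the highest compound concentration tested, 30 μM.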

[6] = target: Metabotropic glutamate receptor 5 (Rattus norvegicus) (UniProt P31424); test: Potentiation of rat mGluR5 receptor assessed as fold shift in glutamate concentration response curve at 10 uM relative to control
[7] = target: Metabotropic glutamate receptor 1 (Rattus norvegicus) (UniProt P23385); test: Potentiation of rat mGluR1 receptor assessed as fold shift in glutamate concentration response curve at 10 uM relative to control
[8] = target: Metabotropic glutamate receptor 2 (Rattus norvegicus) (UniProt P31421); test: Potentiation of rat mGluR2 receptor assessed as fold shift in glutamate concentration response curve at 10 uM relative to control
[9] = target: Metabotropic glutamate receptor 3 (Rattus norvegicus) (UniProt P31422); test: Potentiation of rat mGluR3 receptor assessed as fold shift in glutamate concentration response curve at 10 uM relative to control
Chain of Metabotropic glutamate receptor 3 (Rattus norvegicus) (P31422 23-879 limits assumed): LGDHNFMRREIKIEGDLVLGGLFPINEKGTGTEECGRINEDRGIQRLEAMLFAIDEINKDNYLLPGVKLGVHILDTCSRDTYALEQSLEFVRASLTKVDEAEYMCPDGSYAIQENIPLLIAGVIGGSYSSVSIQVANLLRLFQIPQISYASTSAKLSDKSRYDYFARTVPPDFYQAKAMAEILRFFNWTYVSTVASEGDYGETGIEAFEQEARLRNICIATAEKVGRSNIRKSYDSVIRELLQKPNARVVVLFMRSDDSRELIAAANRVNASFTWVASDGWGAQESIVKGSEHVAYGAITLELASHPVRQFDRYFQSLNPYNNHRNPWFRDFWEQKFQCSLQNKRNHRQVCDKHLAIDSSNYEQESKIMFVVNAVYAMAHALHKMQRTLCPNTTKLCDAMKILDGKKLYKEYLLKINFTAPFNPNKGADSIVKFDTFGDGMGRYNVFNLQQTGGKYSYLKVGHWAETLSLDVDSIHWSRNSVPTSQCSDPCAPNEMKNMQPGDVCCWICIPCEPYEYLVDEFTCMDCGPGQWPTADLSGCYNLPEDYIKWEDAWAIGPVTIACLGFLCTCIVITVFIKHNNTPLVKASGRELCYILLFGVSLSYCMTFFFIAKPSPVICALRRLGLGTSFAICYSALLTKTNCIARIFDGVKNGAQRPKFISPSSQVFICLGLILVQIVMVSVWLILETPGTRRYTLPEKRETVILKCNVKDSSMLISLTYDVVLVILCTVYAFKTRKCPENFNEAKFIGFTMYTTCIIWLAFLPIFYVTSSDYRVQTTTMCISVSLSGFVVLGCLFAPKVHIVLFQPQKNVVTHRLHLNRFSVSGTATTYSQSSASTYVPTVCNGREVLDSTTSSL

[10] = target: Metabotropic glutamate receptor 4 (Rattus norvegicus) (UniProt P31423); test: Potentiation of rat mGluR4 receptor assessed as fold shift in glutamate concentration response curve at 10 uM relative to control
Chain of Metabotropic glutamate receptor 4 (Rattus norvegicus) (P31423 whole entry): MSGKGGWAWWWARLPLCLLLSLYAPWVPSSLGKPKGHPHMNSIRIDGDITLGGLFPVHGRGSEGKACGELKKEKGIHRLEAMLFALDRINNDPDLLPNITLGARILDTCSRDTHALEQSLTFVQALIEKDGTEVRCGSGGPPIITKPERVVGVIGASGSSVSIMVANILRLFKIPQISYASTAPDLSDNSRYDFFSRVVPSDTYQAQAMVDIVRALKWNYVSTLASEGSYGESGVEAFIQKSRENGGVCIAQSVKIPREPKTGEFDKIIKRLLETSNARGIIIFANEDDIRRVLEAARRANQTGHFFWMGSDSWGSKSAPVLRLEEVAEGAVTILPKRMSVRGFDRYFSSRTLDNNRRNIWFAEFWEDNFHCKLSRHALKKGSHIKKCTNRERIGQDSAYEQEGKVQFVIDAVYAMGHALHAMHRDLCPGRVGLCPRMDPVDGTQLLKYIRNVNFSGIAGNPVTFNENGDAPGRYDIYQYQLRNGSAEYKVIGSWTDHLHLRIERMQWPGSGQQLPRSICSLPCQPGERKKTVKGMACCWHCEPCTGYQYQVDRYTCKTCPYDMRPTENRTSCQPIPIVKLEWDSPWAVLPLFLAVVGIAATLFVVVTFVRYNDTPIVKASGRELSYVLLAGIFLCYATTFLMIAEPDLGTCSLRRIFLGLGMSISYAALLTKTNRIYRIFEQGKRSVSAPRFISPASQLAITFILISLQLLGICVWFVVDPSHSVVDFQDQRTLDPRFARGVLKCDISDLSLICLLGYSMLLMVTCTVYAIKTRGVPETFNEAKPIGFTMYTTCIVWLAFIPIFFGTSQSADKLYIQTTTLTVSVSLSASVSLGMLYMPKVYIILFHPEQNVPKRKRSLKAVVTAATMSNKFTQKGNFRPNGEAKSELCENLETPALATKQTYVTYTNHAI

[11] = target: Metabotropic glutamate receptor 6 (Rattus norvegicus) (UniProt P35349); test: Potentiation of rat mGluR6 receptor assessed as fold shift in glutamate concentration response curve at 10 uM relative to control
Chain of Metabotropic glutamate receptor 6 (Rattus norvegicus) (P35349 whole entry): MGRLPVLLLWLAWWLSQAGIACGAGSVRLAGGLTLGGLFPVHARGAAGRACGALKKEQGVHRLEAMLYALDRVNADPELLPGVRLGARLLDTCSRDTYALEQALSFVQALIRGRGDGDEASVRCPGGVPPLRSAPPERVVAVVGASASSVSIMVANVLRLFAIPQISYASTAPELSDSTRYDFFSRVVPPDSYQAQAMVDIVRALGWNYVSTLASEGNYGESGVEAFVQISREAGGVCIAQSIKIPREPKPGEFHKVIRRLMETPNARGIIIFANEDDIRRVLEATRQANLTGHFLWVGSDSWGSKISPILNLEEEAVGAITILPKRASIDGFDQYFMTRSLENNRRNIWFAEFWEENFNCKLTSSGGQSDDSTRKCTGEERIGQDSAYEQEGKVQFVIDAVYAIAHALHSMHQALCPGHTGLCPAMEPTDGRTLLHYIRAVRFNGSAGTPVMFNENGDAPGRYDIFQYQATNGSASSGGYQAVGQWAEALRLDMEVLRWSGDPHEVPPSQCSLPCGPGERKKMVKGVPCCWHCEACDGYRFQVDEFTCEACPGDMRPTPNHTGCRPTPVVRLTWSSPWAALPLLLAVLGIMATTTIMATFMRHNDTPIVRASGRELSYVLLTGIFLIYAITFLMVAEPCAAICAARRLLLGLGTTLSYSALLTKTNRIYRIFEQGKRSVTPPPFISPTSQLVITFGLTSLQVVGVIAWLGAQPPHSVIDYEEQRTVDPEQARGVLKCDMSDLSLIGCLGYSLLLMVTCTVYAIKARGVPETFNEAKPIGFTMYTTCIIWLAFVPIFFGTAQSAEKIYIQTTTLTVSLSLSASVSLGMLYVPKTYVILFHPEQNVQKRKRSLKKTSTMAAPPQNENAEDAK

[12] = target: Metabotropic glutamate receptor 7 (Rattus norvegicus) (UniProt P35400); test: Potentiation of rat mGluR7 receptor assessed as fold shift in glutamate concentration response curve at 10 uM relative to control
[13] = target: Metabotropic glutamate receptor 8 (Rattus norvegicus) (UniProt P70579); test: Potentiation of rat mGluR8 receptor assessed as fold shift in glutamate concentration response curve at 10 uM relative to control
Plasma [14] = test: Plasma protein binding in human after 4 hrs by LC-MS-MS; format: ADME, cell-free
Plasma [15] = test: Plasma protein binding in Sprague-Dawley rat after 4 hrs by LC-MS-MS; format: ADME, cell-free
[16] = Metabolic stability in human liver microsome assessed as compound remaining after 60 mins by LC-MS-MS; format: ADME; details: liver microsomes, read-out: Stability
[17] = Metabolic stability in Sprague-Dawley rat liver microsome assessed as compound remaining after 60 mins by LC-MS-MS; format: ADME; details: liver microsomes, read-out: Stability
[18] = Aqueous solubility of the compound in 0.01 N HCl buffer at pH 2 by HPLC; format: physicochemical
[19] = Aqueous solubility of the compound in 0.1 M citrate buffer at pH 4 by HPLC; format: physicochemical
[20] = Aqueous solubility of the compound in 0.2M sodium phosphate buffer at pH 7.4 by HPLC; format: physicochemical
[21] = Passive transcellular permeability of the compound by PAMPA; format: ADME; details: read-out: permeability
Rattus norvegicus = test: Reversal of amphetamine-induced hyperlocomotion in Sprague-Dawley rat at 56.6 mg/kg, ip administered 30 mins before amphetamine challenge measured for 60 mins; format: functional, organism-based; parameters: dose 56.6 mg/kg
Outline: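 Rats get vehicle or 56.6 mg/kg compound ip in 20% HP β-cyclodextrin 30 min before 1 mg/kg sc amphetamine, given at 60 min. Ambulations (beam breaks per 5 min interval) are counted for a further 60 min. Groups are 12−14 rats, shown as mean ± SEM, compared with the vehicle + amphetamine group by Dunnett's test.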

[22] = target: T1, Metabotropic glutamate receptor 5; test: Negative allosteric modulation at rat mGluR5 receptor

SMILES: O=C(COCc1ccccc1)N1CCN(c2nccs2)CC1
EC50 ([1]; read-out: EC50): > 10 µM | Activity [2]: 30%

SMILES: O=C(COCc1ccccc1)N1CCN(c2ncccn2)CC1
EC50 ([1]; hek293): Not Active

SMILES: O=C(N1CCN(c2ccccn2)CC1)C12CC3CC(CC(C3)C1)C2
IC50 [22]: 0.99 µM

SMILES: O=C(COCc1ccccc1)N1CCN(c2cccnc2)CC1
EC50 ([1]; hek293): Not Active

SMILES: O=C(COCc1ccccc1)N1CCN(c2nc3ccccc3s2)CC1
EC50 ([1]; read-out: EC50): > 10 µM | Activity [2]: 66%

SMILES: N#Cc1cccnc1N1CCN(C(=O)COCc2ccccc2)CC1
EC50 ([1]; read-out: EC50): > 10 µM | Activity [2]: 33%

More lines, main results first:

EC50 ([1]; read-out: EC50): 1.6 µM | Activity [2]: 78% | Activity [3]: Active | Activity [4]: < 10% | Activity [5]: inactive | fold change (FC) [6]: 12 | Activity [7]: inactive | Activity [8]: inactive | Activity [9]: inactive | Activity [10]: inactive | Activity [11]: inactive | Activity [12]: inactive | Activity [13]: inactive | PPB (Plasma [14]): 94% | PPB (Plasma [15]): 90% | remaining at 1 h [16]: < 5% | remaining at 1 h [17]: < 5% | solubility [18]: > 80 µM | solubility [19]: > 80 µM | solubility [20]: > 80 µM | Papp [21]: 2.2 ×10⁻⁶ cm/s
SMILES: N#Cc1ccccc1N1CCN(C(=O)COCc2ccccc2)CC1
Activity (Rattus norvegicus): Active

EC50 ([1]; read-out: EC50): > 10 µM | Activity [2]: 51%
SMILES: COC(=O)c1ccccc1N1CCN(C(=O)COCc2ccccc2)CC1

EC50 ([1]; read-out: EC50): 1.8 µM | Activity [2]: 81%
SMILES: O=C(COCc1ccccc1)N1CCN(c2ccccc2[N+](=O)[O-])CC1

EC50 ([1]; read-out: EC50): 5.4 µM | Activity [2]: 86%
SMILES: O=C(COCc1ccccc1)N1CCN(c2ccccn2)CC1

EC50 ([1]; read-out: EC50): 4.3 µM | Activity [2]: 70%
SMILES: O=C(COCc1ccccc1)N1CCN(c2ncccc2C(F)(F)F)CC1

EC50 ([1]; read-out: EC50): 9.2 µM | Activity [2]: 86%
SMILES: COc1ccccc1N1CCN(C(=O)COCc2ccccc2)CC1

EC50 ([1]; read-out: EC50): 0.82 µM | Activity [2]: 90%
SMILES: O=C(COCc1ccccc1)N1CCN(c2ccccc2Cl)CC1
